MC4R antag cAMP – blocks human MC4R cAMP signaling; MC4R-expressing cells, MTII-stimulated cAMP, LANCE TR-FRET; 360,000 compounds, 0.48% hits; inhibition, % at 6.5 µM; AID 540295;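 active means inhibition above its plate's cutoff, the mean of tested wells on that plate plus 3 SD, cut at about 29% in these data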;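 further: 0% = Melanotan II alone and 100% = Melanotan II plus saturating MCL0020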
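Material: U2OS-MC4R stable cell line | Reagent: Melanotan II challenge after compound preincubation | Doses: One concentration, 6.5 µM nominal | Incubation: 30-min compound preincubation, 1-h Melanotan II challenge, 1-h detection, room temperature | Signal: TR-FRET cAMP assay | Replicates: One well per compound, no replicates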
EBI2 antag – antagonists of human EBI2 receptor. P32249. EBI2 beta-arrestin recruitment, luminescence, 7a,25-OHC stimulated. inhibition, % at 5 µM. 360,000 compounds, 0.81% hits; in the data active means inhibition above about 38%;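 further: enzyme fragment complementation signal reports receptor beta-arrestin coupling in cells; 0% = agonist plus DMSO wells and 100% = wells without agonist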
Target sequence (P32249 whole entry, looked up, the tested form may be a part): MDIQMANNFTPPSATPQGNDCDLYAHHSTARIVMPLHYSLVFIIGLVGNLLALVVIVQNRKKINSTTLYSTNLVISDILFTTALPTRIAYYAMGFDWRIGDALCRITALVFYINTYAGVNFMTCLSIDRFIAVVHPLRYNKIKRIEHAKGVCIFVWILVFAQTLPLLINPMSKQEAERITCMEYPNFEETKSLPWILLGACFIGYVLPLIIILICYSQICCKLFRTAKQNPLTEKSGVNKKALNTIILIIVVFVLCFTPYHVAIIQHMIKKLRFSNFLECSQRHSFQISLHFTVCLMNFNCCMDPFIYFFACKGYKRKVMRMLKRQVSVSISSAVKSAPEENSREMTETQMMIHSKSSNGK
Myeloid diff MLP – compounds promoting myeloid differentiation; ER-HoxA9 myeloid progenitors, lysozyme-GFP differentiation, flow cytometry; calls only at 10 µM; 360,000 compounds, 1% hits;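 active means normalized GFP-positive differentiation at or above the plate's own cutoff, the solvent-only control mean plus 3 SD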;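 further: cells exposed to compound for four days before flow analysis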
MC4R barr agon – human MC4R agonism via beta-arrestin; P32245; activation, % at 8.9 µM; 360,000 compounds, 0.98% hits; U2OS MC4R beta-arrestin complementation, luminescence; percent of melanotan II response, DMSO zero;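 active means activation above a per-plate cutoff, the mean activation of sample wells on that plate plus 3 SD, cut at about 8% in these data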
Exocytosis inh – lytic granule exocytosis inhibition. 360,000 compounds, 0.66% hits. TALL-104 LAMP-1 surface exposure, flow cytometry; cells stimulated with thapsigargin and PMA. inhibition, % at 10 µM;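 active means inhibition above about 55%, limit read from the data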
Myeloid diff – myeloid differentiation induction. AID 651706. 2,300 compounds, 2% hits. calls only. shares compounds with Myeloid diff MLP. ER-HoxA9 myeloid progenitors, GFP/Mac1 double-positive flow;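 active means share of green or green-and-red cells above 9 and 9% in run 1 or 4 and 3% in run 2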
GFP autofluor – counter-screen for myeloid differentiation promoters: compound fluorescence; shares compounds with Myeloid diff MLP; ER-HoxA9 myeloid progenitors, no estrogen, GFP autofluorescence flow cytometry; vehicle wells 0%, positive control 100%; fluorescence response, % (test concentration not listed); 2,300 compounds, 7.4% hits; AID 651707;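 active means over 5% cells positive for green fluorescent reporter, or over 2% positive for both it and APC stain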;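 further: range taken on the double positive population between DMSO and positive control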
Starred values were filed as active, the others as inactive; i = inactive; ? = inconclusive; . = no result shown; + = active, no number. Hits are enriched below; roughly 3.7% of the tested compounds scored in any of these assays.

SMILES	MC4R antag cAMP	EBI2 antag	Myeloid diff MLP	MC4R barr agon	Exocytosis inh	Myeloid diff	GFP autofluor
COC(=O)C1=C(C)N(CCCC(=O)O)C(=O)NC1c1ccc(Cl)cc1 (centres undefined)	-3	3	i	-1	17	.	.
Cc1ccccc1Nc1nc(N)nc(CSc2n[nH]c(N)n2)n1	8	7	+	-1	-3	i	0
COc1cccc(CNC(=O)[C@@H]2CCCN2C(=O)[C@H]2CCCCN2C(=O)c2c(F)cccc2F)c1	.	-13	i	.	4	.	.
CN(C(=O)c1cccc(NC(=O)Cc2cccc(NC(=O)C3CCN(C(=O)C4CCCCC4)CC3)c2)c1)C1CC1	0	-4	i	1	-6	.	.
Cc1ccc(NS(=O)(=O)c2cc3c4c(cccc4c2)C(=O)NC3=O)cc1C	21	11	+	-2	23	i	2
Cc1ccc(C(=O)NCc2ccc3c(c2)OCO3)c(Cl)c1	3	-7	i	-1	-1	.	.
O=C1NC[C@@H](CCCCN2C[C@H](Cc3ccc(O)cc3)N(CCc3ccc(O)cc3)C(=O)C2=O)N(Cc2ccccc2)C1=O	.	-11	i	.	-4	.	.
Cc1cccc(C(=O)NC2CCN(C(=O)N3CCOCC3)CC2)c1	9	-9	+	-1	4	i	0
O=C(O)C1CCCN1c1ncnc2c1oc1ccccc12 (centres undefined)	0	-4	+	0	6	i	6.6*
CCc1ccc(NC(=O)CSCc2ccc(C(=O)O)cc2)cc1	2	5	i	0	0	i	0
CCOC(=O)c1ccc(NC(=O)c2nc[nH]c2C(=O)N(C)CCO)cc1	-3	4	+	0	-1	i	0
CCC1(C)Cc2ccccc2-c2nc3n(c(=O)c21)CCCCC3 (centres undefined)	-5	2	i	0	-4	.	.
COc1ccc2oc(C(=O)NC3(C)CCS(=O)(=O)C3)c(C)c2c1 (centres undefined)	2	0	i	2	-3	.	.
Cc1ccc(S(=O)(=O)N(Cc2cccc(F)c2)C(=O)N2CCN(C)CC2)cc1	12	-4	i	-1	0	.	.
O=C(Nc1cccc(C(F)(F)F)c1)c1cc(S(=O)(=O)N2CCCCC2)ccc1N1CCOCC1	-2	8	i	0	2	i	0
Cc1cccc(OCC(=O)N/N=C/c2cccn2C)c1	10	1	i	-1	-3	.	.
Cc1ccc(-c2nc(C=Nc3ccc(O)cc3)c(O)o2)cc1	-11	22	i	2	-2	i	0
COc1ccc(Nc2nnc(SCc3cn4c(C)cccc4n3)s2)cc1	-9	7	+	-1	0	i	0
CN(CC(=O)Nc1ccc(F)c(F)c1F)C(=O)C1=NN(c2ccccc2)C(=O)CC1	-3	-6	i	-2	0	.	.
O=C(C1CCCCN1S(=O)(=O)c1ccccc1)N1CCCCC1 (centres undefined)	8	5	+	2	-5	i	0
COc1ccc(NC(=O)C2CC2)cc1OC1CCCC1	15	-7	i	-1	-9	.	.
Cc1c(NC(=O)C(C)Sc2nc3ccccc3c(=O)n2CCO)c(=O)n(-c2ccccc2)n1C (centres undefined)	10	5	i	-2	0	i	0
Cc1oc(C(=O)O)cc1CSc1nnc(-c2ccccc2)n1C	9	-7	i	1	-1	i	1
O=c1cc(CN(Cc2ccccc2)Cc2ccccc2)c2ccccc2o1	.	9	i	.	-3	.	.
COC(=O)c1ccccc1C(=O)c1cccc2ccccc12	5	14	i	-1	-6	.	.
SMILES	MC4R antag cAMP	EBI2 antag	Myeloid diff MLP	MC4R barr agon	Exocytosis inh	Myeloid diff	GFP autofluor
Cc1ccccc1S(=O)(=O)NC(=O)C1(C)CCN1C(=O)CCc1ccc(Cl)cc1Cl (centres undefined)	-4	-6	i	-1	-1	.	.
CCOC(=O)c1ccc[n+](CC(=O)Nc2cc(C(F)(F)F)ccc2Cl)c1	11	4	i	-3	-1	.	.
COc1ccc(NC2CCCN(C(=O)c3cc4ncccn4n3)C2)cc1 (centres undefined)	0	-8	i	-2	0	.	.
O=C(c1ccc(S(=O)(=O)c2ccccc2)cc1)N1CCc2ccccc2C1	3	32	i	-2	?	.	.
Oc1oc(-c2ccco2)nc1C=Nc1ccccc1	-19	-1	i	3	1	i	1
COc1ccc(-c2cc(NC(C)=O)c3ncc(-c4ccccc4)n3c2)cc1OC	-4	22	i	5	33	.	.
Cc1ccc(N=C2NC(=O)/C(=C/c3cn(C)c4ccccc34)S2)cc1C	6	38	+	-2	4	i	35*
O=c1cc(CN2CCN(c3ccc(Cl)c(Cl)c3)CC2)c2c(ccc3ccccc32)o1	.	-1	i	.	0	.	.
COc1ccc(NC(=O)CCC(=O)N(Cc2ccc(OC)c(OC)c2)c2nccs2)c(OC)c1	12	8	i	1	6	.	.
CN1/C(=C\C(=O)C[n+]2cccc(Br)c2)C(C)(C)c2ccccc21	15	-9	+	0	2	i	1
Cc1ccc(OCCOC(=O)c2cc(S(=O)(=O)N3CCCCC3)ccc2N2CCOCC2)cc1	11	2	+	-2	0	i	0
CC(Oc1ccc(Br)cc1)C(=O)Nc1nc(-c2ccccn2)cs1 (centres undefined)	-8	6	+	-6	7	i	0
Cc1cc(NC(=O)C2CC(=O)N(c3ccccc3Cl)C2)no1 (centres undefined)	2	-3	i	-1	9	.	.
CCC(C(=O)N1CCOCC1)n1nc(C)c2sc3ccccc3c2c1=O (centres undefined)	11	0	i	0	-5	.	.
CCCC(=O)Nc1cc(-c2nc3ncccc3o2)ccc1C	17	6	.	-1	-1	i	0
CC(C)n1nnnc1C1c2ccccc2C(=O)N1Cc1ccco1 (centres undefined)	.	-6	+	.	-1	i	2
C/C(O)=c1/ccc2cccc3nc(C)nc1c23	12	-6	+	-1	21	i	8.4*
CCOC(=O)c1csc(NC(=O)CN2CCOCC2)n1	1	-11	i	-1	-14	.	.
CN1CCN(c2ccc(-c3cc(NC=O)c4ncc(-c5ccccc5)n4c3)cc2)CC1	4	23	i	-2	-1	i	3
